Hits are enriched below; roughly 2.4% of the tested compounds scored in any of these assays.
CendR NRP1 mod: alters CendR peptide binding to human NRP-1. FAM-RPARPAR peptide binding to NRP-1, fluorescence polarization. inhibition, % at 25 µM. 0.85% of 360,000 active;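 active = inhibition or corrected inhibition above about 18%, plus a signal ratio from 0.5 to 1.5, limit read from the data, passing the limit was not always enough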
Myeloid diff MLP: myeloid differentiation induction. ER-HoxA9 myeloid progenitors, lysozyme-GFP differentiation, flow cytometry. calls only at 10 µM. 1% of 360,000 active;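 active = normalized GFP-positive differentiation at or above the plate's own cutoff, the solvent-only control mean plus 3 SD; inconclusive = no clear call, values can overlap the other calls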;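 note: cells exposed to compound for four days before flow analysis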
beta cell repl: inducers of beta-cell replication in MIN6 cells; MIN6 cells proliferation, ATPlite luminescence, 48 h; cells starved in 0.2% serum; 100% = growth in 10% serum; proliferation, % at 10 µM; 0.29% of 330,000 active;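 active = compounds whose signal lies at least 3.5 SD above the mean of all wells on their plate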;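 note: 0% = DMSO-treated cells in low-serum medium and 100% = 10% serum control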
MT1-MMP act inh: inhibitors of human MT1-MMP activation; P50281; HT1080 RFP-PRO-GFP cells, GFP/RFP ratio fluorescence, overnight; percent of plate control window, DMSO zero; GFP/RFP ratio change, % at 20 µM; 0.061% of 360,000 active;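 active = GFP/RFP ratio change of at least 30% with cell ATP level not reduced by more than half and red fluorescence within 50% of control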
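Read-out: GFP/RFP fluorescence ratio; Test system: RFP-PRO-GFP reporter HT1080 cells; Compound dosing: single-point 20 µM compound, 1% DMSO; Times: overnight compound exposure at 37 °C.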
SENP1 inh: inhibitors of human SENP1 SUMO protease catalytic domain | AID 624204 | Q9P0U3 | 0.21% of 360,000 active | recombinant SENP1 catalytic domain, CyPet-SUMO1-YPet FRET cleavage | inhibition, % at 10 µM;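 active = inhibition at least 30% at 10 µM, raw YFP signal under a set limit, fluorescence ratio 0.5 to 1.5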;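 note: 0% = enzyme with DMSO and 100% = no enzyme wells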
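Test system: hSENP1 catalytic domain, recombinant; Amount: 20 pM final SENP1 enzyme; Medium: Tris pH 8 buffer plus EDTA, NaCl, BME, BSA, NP40, catalase; Schedule: 50 min enzyme reaction, room temperature, light-protected; Technique: FRET fluorescence in CFP and YFP emission channels; Controls: no-enzyme wells low, DMSO-plus-enzyme wells high control.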
DAGLB inhibitor: blocks human DAGLB lipase activity; Q8NCG7; HEK293T DAGLB membrane lysate, EnzChek fluorogenic substrate; inhibition, % at 5.17 µM; 0.059% of 340,000 active; AID 504411; in the data active = inhibition above about 34%;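 note: 0% = enzyme with vehicle and 100% = wells lacking enzyme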
Numbers without * were called inactive.

Screening COc1cc(/C=N/NC(=O)c2ccc(=O)[nH]n2)ccc1O returned CendR NRP1 mod -0.2, Myeloid diff MLP inactive, beta cell repl 0.0*, MT1-MMP act inh 6.2, SENP1 inh 0.6 and DAGLB inhibitor 2.1.
Screening CN(CC(=O)Nc1ccccc1C(F)(F)F)CC(=O)N1CCCCCC1 returned CendR NRP1 mod 6.9, Myeloid diff MLP inactive, beta cell repl -2.8, MT1-MMP act inh 2.0, SENP1 inh 1.9 and DAGLB inhibitor 1.0.
`COc1ccc(S(=O)(=O)N2CCC[C@H]2C(=O)N2CCC[C@H]2C(=O)N(C)Cc2ccccc2)cc1C` gave CendR NRP1 mod -5.0, Myeloid diff MLP inactive, MT1-MMP act inh 1.4 and SENP1 inh 2.2.
For CCCCN1/C(=C/c2ccc3ccccc3[n+]2CC)Sc2ccccc21 the results were CendR NRP1 mod -155.6, Myeloid diff MLP active, beta cell repl -4.8, MT1-MMP act inh -151.1 and SENP1 inh 70.1*.
For CCN(CC)C(=O)c1cccc(-c2csc(C(O)c3ccco3)n2)c1 (stereo unspecified) the results were CendR NRP1 mod -20.2, Myeloid diff MLP active, MT1-MMP act inh -6.6 and SENP1 inh -1.9.
`O=S(=O)(c1cccc2nsnc12)N1CCN(Cc2ccccc2)CC1` gave CendR NRP1 mod 19.3*, Myeloid diff MLP inactive, beta cell repl 1.7, MT1-MMP act inh -0.6, SENP1 inh -0.2 and DAGLB inhibitor -4.3.
Screening Cc1ccc2c(c1)N(C)/C(=C/c1cccc[n+]1CCO)S2 returned CendR NRP1 mod 1.3, Myeloid diff MLP active, beta cell repl -3.6, MT1-MMP act inh -50.0, SENP1 inh -49.0 and DAGLB inhibitor -2.1.
For Cc1cc(C(=O)O)ccc1N/C=C1\CCCC(C)C1=O (stereo unspecified) the results were CendR NRP1 mod 4.2, Myeloid diff MLP inactive, beta cell repl -0.7, MT1-MMP act inh -1.9, SENP1 inh -10.5 and DAGLB inhibitor -0.4.
`COc1ccc(C(=O)N(C)CCCC2CCCC2)cc1OC1CCN(C(C)C)CC1` gave CendR NRP1 mod 9.3, Myeloid diff MLP inactive, beta cell repl 1.0, MT1-MMP act inh -4.7, SENP1 inh 0.1 and DAGLB inhibitor -0.5.
COc1ccc2cc(C3=CC(=O)CCC3)ccc2c1 was read as CendR NRP1 mod 28.1*, Myeloid diff MLP inactive, MT1-MMP act inh 3.2, SENP1 inh -13.8 and DAGLB inhibitor -1.0.
For Cc1ccc(NC(=O)[C@H](C)NC(=O)C2CCN(C(=O)[C@@H](N)CC(C)C)CC2)cc1 the results were CendR NRP1 mod 6.4, Myeloid diff MLP inactive, beta cell repl -3.6, MT1-MMP act inh -2.5, SENP1 inh -2.0 and DAGLB inhibitor 0.5.
`O=C(COC(=O)CCNS(=O)(=O)c1ccc(Cl)cc1)NCc1ccco1` gave CendR NRP1 mod 19.3*, Myeloid diff MLP inactive, beta cell repl -2.1, MT1-MMP act inh -5.3, SENP1 inh -0.3 and DAGLB inhibitor -0.3.
For O=C(Cc1ccccc1)NN1C(=O)/C(=C/c2ccc(C(=O)O)cc2)SC1=S the results were CendR NRP1 mod -10.9, Myeloid diff MLP inactive, beta cell repl -4.2, SENP1 inh 1.5 and DAGLB inhibitor 2.2.
For COC(=O)CSc1nc(N)c(C#N)c(-c2ccco2)c1C#N the results were CendR NRP1 mod -32.2, Myeloid diff MLP inactive, beta cell repl -2.8, MT1-MMP act inh 0.0, SENP1 inh -10.5 and DAGLB inhibitor -2.8.
`COc1cccc(NC(=O)CSC2=NN3CCCC(=O)N=C3S2)c1` gave CendR NRP1 mod 29.7*, Myeloid diff MLP inactive, beta cell repl 0.5, MT1-MMP act inh 1.8, SENP1 inh 0.3 and DAGLB inhibitor -9.5.
For CCN(CC)S(=O)(=O)c1cccc(NC(=O)c2cc(=O)[nH]c3ccccc23)c1 the results were CendR NRP1 mod -16.9, Myeloid diff MLP inactive, beta cell repl -0.9, MT1-MMP act inh 6.4, SENP1 inh -15.7 and DAGLB inhibitor -4.5.

Compound activity: PubChem BioAssay, several laboratories
